Reference: ChEMBL document CHEMBL3585257, “Structure-Activity Relationship Studies of 3-epi-Deoxynegamycin Derivatives as Potent Readthrough Drug Candidates” (ACS Med Chem Lett, 2015)
Converted amounts (≈) assume the structure as drawn.

Key:
COS-7 [1] = assay: (§1) Mutation read through activity in african green monkey COS7 cells transfected with dual-reporter plasmid encoding beta-galactosidase and luciferase genes connected with TGA-containing mouse mdx gene exon 23 nucleotide sequence as premature termination codon assessed as ratio of luciferase activity to beta-galactosidase activity at 200 uM incubated for 48 hrs at 37 degC relative to basal level; format: functional, Chlorocebus aethiops
How it was run: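 COS-7 cells transfected with a dual-reporter plasmid: constitutive β-galactosidase upstream of a TGA premature stop codon, luciferase downstream. Compounds tested at 200 μM. Lysate luciferase/β-galactosidase activity ratio expressed relative to untreated (D-MEM) basal level = 1; some series normalized to a reference compound instead. Triplicate, mean ± SD.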

Escherichia coli = assay: Toxicity against Escherichia coli NBRC3972; format: functional
COS-7 [2] = assay: as §1, with “activity at 25 to 200 uM” for “activity at 200 uM”; format: functional, cell-based; details: Chlorocebus aethiops
Staphylococcus aureus = assay: Toxicity against Staphylococcus aureus NBRC13276; format: functional
COS-7 [3] = assay: as §1, with “20” for “200”; format: functional, Chlorocebus aethiops
[4] = Mutation read through activity in human cell-free protein synthesis system containing beta-galactosidase and luciferase genes connected with TGA-containing mouse mdx gene exon 23 nucleotide sequence as premature termination codon assessed as ratio of luciferase activity to beta-galactosidase activity at 20 uM incubated at 37 degC for 3 hrs relative to basal level
How it was run: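 Cell-free translation of the β-galactosidase–TGA–luciferase dual reporter with compound at 20 μM. Readthrough given as luciferase/β-galactosidase ratio relative to no-compound control (= 1). n = 3, mean ± SD.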

[5] = Drug metabolism in presence of porcine liver esterase assessed as (S)-2-[2-(3,5-Diaminopentanoyl)-1-methylhydrazinyl]acetic acid.2TFA formation in 100 mM pH 7.4 phosphate buffer at 37 degC incubated for 1 to 4 hrs; format: physicochemical; details: pig, isolated protein
[6] = Stability in absence of porcine liver esterase assessed as compound remaining in 100 mM pH 7.4 phosphate buffer at 37 degC after 6 hrs; format: physicochemical; details: phosphate buffer without porcine liver esterase, read-out: Stability
How it was run: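 Ester incubated without esterase in 100 mM phosphate buffer, pH 7.4, at 37 °C for 6 h. Percent compound remaining measured by RP-HPLC.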

[7] = Drug metabolism in presence of porcine liver esterase assessed as (S)-2-[2-(3,5-Diaminopentanoyl)-1-methylhydrazinyl]acetic acid.2TFA formation in 100 mM pH 7.4 phosphate buffer at 37 degC; details: pig, isolated protein, TDE = time-dependent effect

| SMILES | Ratio (COS-7 [1]) | also measured |
| --- | --- | --- |
| CCOC(=O)CN(C)NC(=O)C[C@@H](N)CCN | 2.08 | – |
| CN(CC(=O)OCc1ccccc1[N+](=O)[O-])NC(=O)C[C@@H](N)CCN | 4.51 | – |
| CN(CC(=O)O)NC(=O)CC(N)CN (single isomer, unassigned) | 1.49 | – |
| CN(CC(=O)OCc1ccc([N+](=O)[O-])cc1)NC(=O)C[C@@H](N)CCN | 3.05 | – |
| CCNC(=O)CN(C)NC(=O)C[C@@H](N)CCN | 1.42 | – |
| COc1ccc(COC(=O)CN(C)NC(=O)C[C@@H](N)CCN)cc1 | 3.25 | – |
| CN[C@@H]1[C@@H](O)[C@@H](O[C@@H]2[C@@H](O)[C@H](O[C@H]3O[C@H]([C@@H](C)O)[C@@H](O)[C@H](O)[C@H]3N)[C@@H](N)C[C@H]2N)OC[C@]1(C)O [GENETICIN] | 6.65 | – |
| CN(CC(=O)OCc1ccc(Cl)cc1)NC(=O)C[C@@H](N)CCN | 4.21 | – |
| CN(CC(=O)O)NC(=O)C[C@@H](N)CCCN | 2.94 | – |
| COc1cccc(COC(=O)CN(C)NC(=O)C[C@@H](N)CCN)c1 | 3.71 | – |
| CN(CC(=O)NCc1ccccc1)NC(=O)C[C@@H](N)CCN | 0.8 | – |
| CN(CC(=O)O)NC(=O)[C@@H](N)CN | 1.3 | – |
| CN(CC(=O)OCc1cccc([N+](=O)[O-])c1)NC(=O)C[C@@H](N)CCN | 3.21 | – |
| CN(CC(=O)O)NC(=O)C[C@@H](N)CCN | 4.28 | MIC (Escherichia coli): ≥ 1020 µg/mL; Activity (COS-7 [2]): Dose-dependent effect; MIC (Staphylococcus aureus): 1020 µg/mL (≈ 4.69 mM); Ratio (COS-7 [3]): 3.1; Ratio [4]: 2.72 |
| CN(CC(=O)OCc1ccccc1Cl)NC(=O)C[C@@H](N)CCN | 3.34 | – |
| CN(CC(=O)OCc1cccc(Br)c1)NC(=O)C[C@@H](N)CCN | 3.75 | – |
| CN(CC(=O)OCc1cccc(Cl)c1)NC(=O)C[C@@H](N)CCN | 4.9 | Drug metabolism [5]: metabolite_detected; remaining at 6 h [6]: 94%; Ratio (COS-7 [3]): 3.58; Drug metabolism [7]: tde; Ratio [4]: 1.23 |
| COc1ccccc1COC(=O)CN(C)NC(=O)C[C@@H](N)CCN | 3.1 | – |
| CN(CC(=O)OCc1ccccc1)NC(=O)C[C@@H](N)CCN | 4.04 | – |
| CN(CC(=O)OCc1ccccc1Br)NC(=O)C[C@@H](N)CCN | 3.83 | – |
| CN(CC(=O)O)NC(=O)[C@@H](N)CCN | 1.07 | – |
| CN(CC(=O)O)NC(=O)[C@@H](N)CCCCN | 1.01 | – |
| CN(CC(=O)OCc1ccc(Br)cc1)NC(=O)C[C@@H](N)CCN | 2.98 | – |
| CN(CC(=O)O)NC(=O)[C@@H](N)CCCN | 0.99 | – |
| CN(CC(=O)O)NC(=O)C[C@@H](N)CCCCN | 2.05 | – |
| CN(CC(=O)O)NC(=O)C[C@H](N)C[C@@H](O)CN [NEGAMYCIN] | 1.81 | – |
